Experimental data: ChEMBL document CHEMBL1250448, “Inhibitor hijacking of Akt activation” (Nat Chem Biol, 2009)

Legend:
[1] = target: Macrophage colony-stimulating factor 1 receptor (Homo sapiens) (UniProt P07333); test: Inhibition of CSF1R at 1 uM in presence of 10 uM ATP by Select Screen kinase assay relative to untreated control
How it was run: (§1)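 Single-point screen at 1 μM against a panel of 220 purified kinases, run by Invitrogen staff as a SelectScreen profiling service. Read-out is percent inhibition of kinase activity.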

[2] = target: Mitogen-activated protein kinase kinase kinase 9 (Homo sapiens) (UniProt P80192); test: Inhibition of MAP3K9 at 1 uM in presence of 100 uM ATP by Select Screen kinase assay relative to untreated control
Chain of Mitogen-activated protein kinase kinase kinase 9 (Homo sapiens) (P80192 whole entry, looked up): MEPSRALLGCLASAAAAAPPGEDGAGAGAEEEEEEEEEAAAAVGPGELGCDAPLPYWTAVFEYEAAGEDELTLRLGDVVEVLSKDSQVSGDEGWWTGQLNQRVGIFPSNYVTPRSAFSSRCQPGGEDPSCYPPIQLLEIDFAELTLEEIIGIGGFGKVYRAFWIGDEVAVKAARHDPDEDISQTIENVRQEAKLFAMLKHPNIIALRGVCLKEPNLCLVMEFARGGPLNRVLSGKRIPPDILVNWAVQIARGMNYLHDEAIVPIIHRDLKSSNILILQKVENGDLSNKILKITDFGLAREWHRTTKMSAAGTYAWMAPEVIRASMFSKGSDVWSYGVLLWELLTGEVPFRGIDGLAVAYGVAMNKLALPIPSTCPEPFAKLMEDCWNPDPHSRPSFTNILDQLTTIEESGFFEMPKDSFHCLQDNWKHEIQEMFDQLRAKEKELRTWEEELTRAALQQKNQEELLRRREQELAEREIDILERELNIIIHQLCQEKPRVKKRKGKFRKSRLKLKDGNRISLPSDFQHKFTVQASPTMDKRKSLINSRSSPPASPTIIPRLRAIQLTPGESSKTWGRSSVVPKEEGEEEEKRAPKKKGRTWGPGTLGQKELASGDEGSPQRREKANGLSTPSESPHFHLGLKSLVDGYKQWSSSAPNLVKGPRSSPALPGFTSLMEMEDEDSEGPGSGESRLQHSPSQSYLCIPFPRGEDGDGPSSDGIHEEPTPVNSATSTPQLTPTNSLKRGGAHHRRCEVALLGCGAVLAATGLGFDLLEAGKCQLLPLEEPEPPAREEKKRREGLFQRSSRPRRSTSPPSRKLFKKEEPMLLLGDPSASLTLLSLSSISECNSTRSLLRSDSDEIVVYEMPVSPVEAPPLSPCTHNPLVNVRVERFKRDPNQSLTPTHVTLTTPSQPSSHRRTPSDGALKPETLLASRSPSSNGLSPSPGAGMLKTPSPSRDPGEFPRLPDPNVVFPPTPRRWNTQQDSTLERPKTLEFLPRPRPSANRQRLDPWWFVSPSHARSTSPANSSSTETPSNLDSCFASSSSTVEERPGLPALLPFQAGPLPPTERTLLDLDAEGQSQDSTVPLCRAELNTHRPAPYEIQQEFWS
How it was run: (§2)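 Single-concentration profiling at 1 μM against a panel of 220 purified kinases, run as an outsourced SelectScreen kinase profiling service. Activity is expressed as percent inhibition.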

[3] = test system: Serine/threonine-protein kinase B-raf (Homo sapiens), P15056 [V600E]; test: Inhibition of BRAF V599E mutant at 1 uM in presence of 100 uM ATP by Select Screen kinase assay relative to untreated control; how it was run: as §1
Chain of Serine/threonine-protein kinase B-raf (Homo sapiens), P15056 [V600E] (P15056 whole entry V600E): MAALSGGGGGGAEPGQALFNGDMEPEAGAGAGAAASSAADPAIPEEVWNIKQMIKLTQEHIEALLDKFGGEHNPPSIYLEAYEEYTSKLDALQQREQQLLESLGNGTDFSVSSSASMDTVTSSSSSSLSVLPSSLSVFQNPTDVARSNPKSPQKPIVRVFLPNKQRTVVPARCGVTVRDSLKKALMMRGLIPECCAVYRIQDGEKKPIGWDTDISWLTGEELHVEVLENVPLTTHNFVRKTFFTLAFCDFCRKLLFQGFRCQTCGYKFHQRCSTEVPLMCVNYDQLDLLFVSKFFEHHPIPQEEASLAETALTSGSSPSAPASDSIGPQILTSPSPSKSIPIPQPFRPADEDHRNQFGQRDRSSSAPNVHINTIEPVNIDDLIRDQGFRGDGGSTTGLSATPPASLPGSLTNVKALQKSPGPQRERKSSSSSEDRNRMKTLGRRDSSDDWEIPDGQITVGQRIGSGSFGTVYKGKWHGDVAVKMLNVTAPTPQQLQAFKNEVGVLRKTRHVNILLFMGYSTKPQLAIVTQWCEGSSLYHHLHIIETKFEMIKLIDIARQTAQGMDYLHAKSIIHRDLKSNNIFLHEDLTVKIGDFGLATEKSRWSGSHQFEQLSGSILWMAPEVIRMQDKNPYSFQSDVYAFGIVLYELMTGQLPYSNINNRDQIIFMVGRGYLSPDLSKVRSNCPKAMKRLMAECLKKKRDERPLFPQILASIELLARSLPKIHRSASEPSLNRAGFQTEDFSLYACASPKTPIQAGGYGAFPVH

[4] = target: MAP kinase-activated protein kinase 2 (Homo sapiens) (UniProt P49137); test: Inhibition of MAPKAPK2 at 1 uM in presence of 10 uM ATP by Select Screen kinase assay relative to untreated control; how it was run: as §2
Chain of MAP kinase-activated protein kinase 2 (Homo sapiens) (P49137 whole entry, looked up): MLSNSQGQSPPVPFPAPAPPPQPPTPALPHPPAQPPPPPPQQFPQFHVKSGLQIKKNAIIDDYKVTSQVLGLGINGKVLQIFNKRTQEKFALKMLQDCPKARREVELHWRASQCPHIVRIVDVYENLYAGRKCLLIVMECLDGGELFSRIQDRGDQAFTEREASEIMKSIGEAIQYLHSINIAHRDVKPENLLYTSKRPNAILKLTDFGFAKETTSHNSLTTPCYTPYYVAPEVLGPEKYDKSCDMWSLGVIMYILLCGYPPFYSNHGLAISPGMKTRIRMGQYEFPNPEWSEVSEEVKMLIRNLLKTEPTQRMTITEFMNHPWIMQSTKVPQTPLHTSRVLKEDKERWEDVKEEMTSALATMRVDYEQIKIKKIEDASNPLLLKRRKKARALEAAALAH

[5] = target: Fibroblast growth factor receptor 1 (Homo sapiens) (UniProt P11362); test: Inhibition of FGFR1 at 1 uM in presence of 10 uM ATP by Select Screen kinase assay relative to untreated control; how it was run: as §1
[6] = target: T1, Cytoplasmic tyrosine-protein kinase BMX (Homo sapiens) (UniProt P51813); test: Inhibition of BMX at 1 uM in presence of 10 uM ATP by Select Screen kinase assay relative to untreated control; how it was run: as §1
T1 sequence (whole entry): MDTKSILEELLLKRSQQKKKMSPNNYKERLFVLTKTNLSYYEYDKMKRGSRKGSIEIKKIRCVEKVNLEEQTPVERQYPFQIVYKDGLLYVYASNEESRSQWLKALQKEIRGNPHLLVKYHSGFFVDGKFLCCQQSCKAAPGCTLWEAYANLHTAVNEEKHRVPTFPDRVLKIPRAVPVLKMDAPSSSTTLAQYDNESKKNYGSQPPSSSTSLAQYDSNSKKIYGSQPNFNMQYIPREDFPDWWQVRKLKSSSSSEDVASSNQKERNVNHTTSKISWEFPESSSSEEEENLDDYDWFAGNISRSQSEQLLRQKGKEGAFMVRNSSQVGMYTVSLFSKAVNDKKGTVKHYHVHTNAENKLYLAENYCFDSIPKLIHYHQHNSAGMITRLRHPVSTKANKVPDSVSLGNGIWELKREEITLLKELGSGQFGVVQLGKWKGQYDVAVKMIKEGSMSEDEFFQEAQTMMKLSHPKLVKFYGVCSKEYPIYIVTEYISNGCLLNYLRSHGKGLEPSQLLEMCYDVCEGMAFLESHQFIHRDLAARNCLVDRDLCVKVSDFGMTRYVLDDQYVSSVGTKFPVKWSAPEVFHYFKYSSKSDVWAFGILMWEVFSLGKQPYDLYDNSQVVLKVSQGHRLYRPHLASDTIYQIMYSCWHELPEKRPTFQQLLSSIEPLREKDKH

[7] = target: Serine/threonine-protein kinase B-raf (Homo sapiens) (UniProt P15056); test: Inhibition of BRAF at 1 uM in presence of 100 uM ATP by Select Screen kinase assay relative to untreated control; how it was run: as §1
Chain of Serine/threonine-protein kinase B-raf (Homo sapiens) (P15056 whole entry): as the sequence (P15056 whole entry V600E) above, with E600V counted along it

[8] = target: T2, Ephrin type-B receptor 1 (Homo sapiens) (UniProt P54762); test: Inhibition of EPHB1 at 1 uM in presence of 10 uM ATP by Select Screen kinase assay relative to untreated control; how it was run: as §1
T2 sequence (whole entry): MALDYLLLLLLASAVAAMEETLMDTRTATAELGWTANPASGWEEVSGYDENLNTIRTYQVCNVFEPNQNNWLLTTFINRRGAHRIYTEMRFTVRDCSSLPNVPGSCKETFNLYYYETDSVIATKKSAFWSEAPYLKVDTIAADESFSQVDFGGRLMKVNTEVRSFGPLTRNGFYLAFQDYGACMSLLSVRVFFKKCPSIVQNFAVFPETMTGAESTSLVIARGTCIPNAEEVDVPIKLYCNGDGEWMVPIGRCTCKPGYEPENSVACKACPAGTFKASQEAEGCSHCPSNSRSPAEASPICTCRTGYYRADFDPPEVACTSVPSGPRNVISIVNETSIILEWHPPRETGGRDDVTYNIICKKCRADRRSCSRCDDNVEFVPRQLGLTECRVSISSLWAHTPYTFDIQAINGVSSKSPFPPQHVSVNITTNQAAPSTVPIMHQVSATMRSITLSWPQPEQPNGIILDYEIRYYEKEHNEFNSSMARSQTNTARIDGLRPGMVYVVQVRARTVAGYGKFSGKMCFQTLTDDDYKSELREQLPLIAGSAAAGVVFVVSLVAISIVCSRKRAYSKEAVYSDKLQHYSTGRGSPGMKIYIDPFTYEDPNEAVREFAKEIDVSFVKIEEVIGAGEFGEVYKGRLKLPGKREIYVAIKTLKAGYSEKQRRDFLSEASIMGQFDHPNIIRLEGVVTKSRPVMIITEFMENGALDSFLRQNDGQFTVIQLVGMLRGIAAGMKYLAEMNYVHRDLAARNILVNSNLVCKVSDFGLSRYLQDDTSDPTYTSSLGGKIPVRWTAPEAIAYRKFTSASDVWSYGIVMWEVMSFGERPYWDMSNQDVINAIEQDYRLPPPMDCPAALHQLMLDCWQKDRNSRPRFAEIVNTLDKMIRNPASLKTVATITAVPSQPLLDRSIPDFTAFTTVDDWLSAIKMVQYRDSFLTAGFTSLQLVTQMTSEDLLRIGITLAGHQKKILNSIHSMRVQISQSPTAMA

[9] = target: Serine/threonine-protein kinase Nek7 (Homo sapiens) (UniProt Q8TDX7); test: Inhibition of NEK7 at 1 uM in presence of 100 uM ATP by Select Screen kinase assay relative to untreated control
Chain of Serine/threonine-protein kinase Nek7 (Homo sapiens) (Q8TDX7 whole entry, looked up): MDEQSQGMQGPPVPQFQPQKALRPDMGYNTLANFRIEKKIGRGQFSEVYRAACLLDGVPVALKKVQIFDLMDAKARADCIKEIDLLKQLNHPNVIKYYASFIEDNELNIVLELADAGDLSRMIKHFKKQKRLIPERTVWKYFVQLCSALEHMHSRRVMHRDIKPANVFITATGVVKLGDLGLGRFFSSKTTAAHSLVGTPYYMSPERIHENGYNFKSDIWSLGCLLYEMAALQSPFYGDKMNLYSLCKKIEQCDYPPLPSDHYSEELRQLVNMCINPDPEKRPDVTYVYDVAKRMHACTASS
How it was run: (§3)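 Commercial SelectScreen profiling panel of 220 purified kinases. Each kinase was tested at a single inhibitor concentration of 1 μM, and activity was expressed as percent inhibition.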

[10] = target: Calcium/calmodulin-dependent protein kinase type II subunit alpha (Homo sapiens) (UniProt Q9UQM7); test: Inhibition of CAMK2A at 1 uM in presence of 10 uM ATP by Select Screen kinase assay relative to untreated control; how it was run: as §1
Chain of Calcium/calmodulin-dependent protein kinase type II subunit alpha (Homo sapiens) (Q9UQM7 whole entry): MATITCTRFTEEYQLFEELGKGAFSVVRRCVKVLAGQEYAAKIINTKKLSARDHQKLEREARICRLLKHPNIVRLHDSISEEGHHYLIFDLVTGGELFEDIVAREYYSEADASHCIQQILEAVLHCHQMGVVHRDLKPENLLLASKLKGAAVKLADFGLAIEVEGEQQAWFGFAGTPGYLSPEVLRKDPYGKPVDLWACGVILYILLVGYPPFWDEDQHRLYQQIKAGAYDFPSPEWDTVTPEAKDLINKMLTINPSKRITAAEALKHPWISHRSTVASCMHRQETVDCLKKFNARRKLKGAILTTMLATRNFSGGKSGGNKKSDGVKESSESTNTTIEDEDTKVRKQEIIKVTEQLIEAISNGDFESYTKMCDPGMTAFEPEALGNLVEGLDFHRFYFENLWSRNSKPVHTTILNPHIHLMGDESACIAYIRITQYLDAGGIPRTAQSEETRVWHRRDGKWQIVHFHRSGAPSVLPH

[11] = target: Platelet-derived growth factor receptor alpha (Homo sapiens) (UniProt P16234); test: Inhibition of PDGFRalpha at 1 uM in presence of 100 uM ATP by Select Screen kinase assay relative to untreated control; how it was run: as §3
Chain of Platelet-derived growth factor receptor alpha (Homo sapiens) (P16234 whole entry): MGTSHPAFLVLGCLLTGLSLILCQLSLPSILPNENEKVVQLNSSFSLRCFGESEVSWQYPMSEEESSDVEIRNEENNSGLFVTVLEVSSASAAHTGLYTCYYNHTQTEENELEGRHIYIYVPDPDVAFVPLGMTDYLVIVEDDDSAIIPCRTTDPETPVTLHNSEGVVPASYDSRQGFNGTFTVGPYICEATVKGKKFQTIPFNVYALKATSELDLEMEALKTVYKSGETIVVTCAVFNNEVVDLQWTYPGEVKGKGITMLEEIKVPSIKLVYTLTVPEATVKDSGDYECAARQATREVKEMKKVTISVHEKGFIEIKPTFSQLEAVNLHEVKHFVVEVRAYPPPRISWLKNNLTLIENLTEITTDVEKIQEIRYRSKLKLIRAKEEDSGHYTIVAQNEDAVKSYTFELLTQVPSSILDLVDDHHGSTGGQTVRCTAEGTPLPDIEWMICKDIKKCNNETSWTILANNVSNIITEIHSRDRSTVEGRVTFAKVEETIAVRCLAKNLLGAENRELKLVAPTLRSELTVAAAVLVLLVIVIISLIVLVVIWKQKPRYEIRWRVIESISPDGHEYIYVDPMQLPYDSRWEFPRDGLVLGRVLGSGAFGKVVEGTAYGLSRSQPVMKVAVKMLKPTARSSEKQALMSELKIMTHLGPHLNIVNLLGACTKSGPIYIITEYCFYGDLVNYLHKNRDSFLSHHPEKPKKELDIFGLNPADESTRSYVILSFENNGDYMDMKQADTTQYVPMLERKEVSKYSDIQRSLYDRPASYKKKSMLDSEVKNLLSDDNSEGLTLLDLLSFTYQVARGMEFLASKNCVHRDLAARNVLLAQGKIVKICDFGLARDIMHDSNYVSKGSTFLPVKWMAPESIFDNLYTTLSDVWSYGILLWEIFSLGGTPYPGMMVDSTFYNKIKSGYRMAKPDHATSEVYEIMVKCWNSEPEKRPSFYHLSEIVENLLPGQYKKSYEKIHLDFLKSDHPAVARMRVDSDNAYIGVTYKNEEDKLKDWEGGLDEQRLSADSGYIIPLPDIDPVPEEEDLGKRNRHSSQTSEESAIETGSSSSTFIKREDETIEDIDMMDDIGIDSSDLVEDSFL

[12] = target: SRSF protein kinase 1 (Homo sapiens) (UniProt Q96SB4); test: Inhibition of SRPK1 at 1 uM in presence of 100 uM ATP by Select Screen kinase assay relative to untreated control; how it was run: as §3
Chain of SRSF protein kinase 1 (Homo sapiens) (Q96SB4 whole entry): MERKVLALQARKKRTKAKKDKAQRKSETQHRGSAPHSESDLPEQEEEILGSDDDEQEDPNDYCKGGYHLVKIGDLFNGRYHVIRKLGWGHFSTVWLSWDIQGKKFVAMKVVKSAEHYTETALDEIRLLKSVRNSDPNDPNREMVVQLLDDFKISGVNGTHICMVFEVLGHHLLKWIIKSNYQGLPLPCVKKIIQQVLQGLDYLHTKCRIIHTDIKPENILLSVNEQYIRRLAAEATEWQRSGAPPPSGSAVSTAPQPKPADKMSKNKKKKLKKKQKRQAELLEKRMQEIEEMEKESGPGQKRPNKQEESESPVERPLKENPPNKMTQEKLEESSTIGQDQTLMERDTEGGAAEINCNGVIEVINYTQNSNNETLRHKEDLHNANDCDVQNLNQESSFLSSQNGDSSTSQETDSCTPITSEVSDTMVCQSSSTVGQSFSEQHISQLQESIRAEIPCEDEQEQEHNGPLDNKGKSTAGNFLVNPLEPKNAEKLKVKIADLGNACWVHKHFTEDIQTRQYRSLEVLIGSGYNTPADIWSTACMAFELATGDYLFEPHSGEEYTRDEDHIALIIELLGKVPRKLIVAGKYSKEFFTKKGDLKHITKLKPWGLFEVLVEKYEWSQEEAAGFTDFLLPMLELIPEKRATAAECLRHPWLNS

[13] = test system: Fibroblast growth factor receptor 3 (Homo sapiens), P22607 [K650E]; test: Inhibition of FGFR3 K650E mutant at 1 uM in presence of 10 uM ATP by Select Screen kinase assay relative to untreated control; how it was run: as §2

Row | inhibition [1] [%] | inhibition [2] [%] | inhibition [3] [%] | inhibition [4] [%] | inhibition [5] [%] | inhibition [6] [%] | inhibition [7] [%] | inhibition [8] [%] | inhibition [9] [%] | inhibition [10] [%] | inhibition [11] [%] | inhibition [12] [%] | inhibition [13] [%] | Structure (SMILES)
1 | 44 | 98 | 52 | 2 | 46 | 39 | 38 | 16 | 9 | 79 | 93 | 12 | 38 | O=C(NCCCNc1nc(Nc2cccc(NC(=O)N3CCCC3)c2)ncc1I)c1cccs1
2 | 26 | 22 | 9 | -5 | 14 | 18 | 17 | 11 | 13 | 16 | 3 | 12 | 12 | COc1ccccc1N1CCN(c2ncnc3[nH]nc(Br)c23)CC1

Row | Structure (SMILES) | inhibition [1] [%] | inhibition [2] [%] | inhibition [3] [%] | inhibition [4] [%] | inhibition [5] [%] | inhibition [6] [%] | inhibition [7] [%] | inhibition [8] [%] | inhibition [9] [%] | inhibition [10] [%] | inhibition [11] [%] | inhibition [12] [%] | inhibition [13] [%]
3 | Cc1n[nH]c2ccc(-c3cncc(OC[C@@H](N)Cc4c[nH]c5ccccc45)c3)cc12 | 5 | 15 | 45 | 3 | 14 | -2 | 72 | 1 | 1 | 80 | 1 | 27 | 8
